{"source": "ChEMBL document CHEMBL4368912", "about": "“Discovery and Development of N-[4-(1-Cyclobutylpiperidin-4-yloxy)phenyl]-2-(morpholin-4-yl)acetamide Dihydrochloride (SUVN-G3031): A Novel, Potent, Selective, and Orally Active Histamine H3 Receptor Inverse Agonist with Robust Wake-Promoting Activity” (J Med Chem, 2019)", "key": {"[1]": {"test": "AUC (0 to 24 hrs) in Wistar rat at 1 mg/kg, iv by LC-MS/MS analysis", "assay_type": "ADME, organism-based", "parameters": "time < 24 hr, dose 1 mg/kg, route intravenous", "details": "Wistar, in vivo", "how_it_was_run": "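Fasted male Wistar rats; compound in water for injection, given i.v. (2 mL/kg) or p.o. (10 mL/kg). Plasma exposure measured as AUC0-24hr.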"}, "[2]": {"test": "Volume of distribution in Beagle dog at 1 mg/kg, iv by LC-MS/MS analysis", "assay_type": "ADME, organism-based, Canis lupus familiaris", "details": "in vivo"}, "Cytochrome P450 1A2": {"biological_target": "T1, Cytochrome P450 1A2 (Homo sapiens, UniProt P05177)", "T1 sequence (P05177 whole entry)": "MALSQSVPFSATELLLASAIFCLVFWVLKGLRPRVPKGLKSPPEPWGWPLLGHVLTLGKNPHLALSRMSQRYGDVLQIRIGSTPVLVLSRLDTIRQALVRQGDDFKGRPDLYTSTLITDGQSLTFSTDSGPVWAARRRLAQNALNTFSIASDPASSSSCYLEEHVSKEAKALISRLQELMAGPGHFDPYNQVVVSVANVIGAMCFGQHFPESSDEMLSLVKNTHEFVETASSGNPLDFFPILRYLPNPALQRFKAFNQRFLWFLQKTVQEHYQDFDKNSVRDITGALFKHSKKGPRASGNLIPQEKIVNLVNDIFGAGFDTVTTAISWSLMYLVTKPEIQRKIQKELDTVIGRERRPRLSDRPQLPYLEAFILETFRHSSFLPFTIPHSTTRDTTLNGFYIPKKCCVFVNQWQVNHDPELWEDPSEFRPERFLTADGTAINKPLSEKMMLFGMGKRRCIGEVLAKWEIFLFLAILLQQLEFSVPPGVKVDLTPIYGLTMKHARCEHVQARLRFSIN", "test": "Inhibition of CYP1A2 (unknown origin)", "assay_type": "ADME"}, "Rattus norvegicus": {"system": "Rattus norvegicus", "test": "Induction of wake promoting activity in orexin-B-saporin lesioned Wistar rat assessed as increase in wake time at 10 to 30 mg/kg, po dosed 15 mins before start of dark phase", "assay_type": "functional, organism-based", "how_it_was_run": "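Rats carried epidural frontal-cortex EEG screws, nuchal EMG leads, and bilateral lateral hypothalamic orexin-B-saporin (490 ng/0.8 µl). After at least 3 weeks' recovery, they were dosed 15 min before lights-off in a crossover design with a 1-week washout. Wake, NREM and REM time was totalled over 3 h. DREM was scored as REM after ≥60 s wake. Dunnett's test was used.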"}, "CHO-K1": {"system": "CHO-K1", "test": "Induction of phospholipidosis in CHOK1 cells up to 300 uM incubated for 24 hrs by fluorescent-labeled phospholipid probe NBD-PE based fluorescence assay", "assay_type": "cell-based, Cricetulus griseus", "details": "chinese hamster, cho-k1, 24 h"}}, "note": "Calls of active or inactive are those of the source. The calls are words filed in the database; no cut-off is given here."}
{"smiles": "Cl.Cl.O=C(CN1CCOCC1)Nc1ccc(OC2CCN(C3CCC3)CC2)cc1", "values": [{"measurement": "AUC(0-t) at 24 h", "setting": "[1]", "value": 263, "unit": "ng·h/mL"}, {"measurement": "Vd", "setting": "[2]", "value": 5.2, "unit": "L/kg"}, {"measurement": "IC50", "setting": "Cytochrome P450 1A2", "value": "> 45", "unit": "µM"}, {"measurement": "Activity", "setting": "Rattus norvegicus", "value": "Active"}, {"measurement": "Activity", "setting": "CHO-K1", "value": "Non-Toxic"}]}
